Screening results: PubChem, several laboratories
Shown are actives, neighbours in structure and some others; about 1.4% of the full set was active somewhere.
m-calpain inh: inhibitors of pig calpain II. inhibition, % at 16 µM. AID 1236. purified calpain II, fluorogenic peptide substrate, 30 min. 0.37% of 220,000 active;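 active = inhibition above about 50%, limit read from the data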
thrombin 1536: thrombin (human) inhibition; alpha-thrombin, Boc-VPR-AMC fluorogenic substrate cleavage; inhibition, % at 5 µM; 0.26% of 220,000 active;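 active = inhibition at or above 40%; inactive = inhibition below 40%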
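Material: Human alpha-thrombin protein | Buffer or medium: pH 7.5 Tris-saline with Tween 20 | Reagent: Boc-VPR-AMC substrate, 15 µM final | Schedule: Reaction at ambient temperature | Detection: AMC fluorescence at 355 nm excitation and 460 nm emission | Evaluation: Percent inhibition scaled between no-compound controls and no-enzyme blanks | Controls: no-compound enzyme wells and no-enzyme blanks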
FXIa inh: inhibitors of human coagulation factor XIa; 0.14% of 220,000 active; P03951; inhibition, % at 5 µM; purified FXIa, Boc-Glu-Ala-Arg-AMC fluorogenic substrate;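 active = inhibition of at least 40%; inactive = inhibition below 40%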;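 note: fluorescence of freed AMC excited at 355 nm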
FXIIa inh: inhibitors of human coagulation factor XIIa; inhibition, % at 5 µM; purified FXIIa, Boc-QGR-AMC fluorogenic substrate, 2 h; AID 800; 0.3% of 220,000 active; P00748; in the data active = inhibition above about 40%
hK5 inh: kallikrein 5 (human) inhibition; Q9Y337; recombinant hK5, fluorogenic AMC substrate cleavage; inhibition, % at 5 µM; 0.59% of 210,000 active;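 active = inhibition of 40% or more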
A number is an active result.

What do the screens show for `CCOc1ccsc1C(=O)O`?
m-calpain inh: inactive; thrombin 1536: inactive; FXIa inh: inactive; FXIIa inh: inactive; hK5 inh: inactive

Results for CCC(C)NC(=O)c1ccc([N+](=O)[O-])c(Cl)c1 (stereo unspecified) ?
m-calpain inh: inactive; thrombin 1536: inactive; FXIa inh: inactive; FXIIa inh: inactive; hK5 inh: inactive

How did Cc1c(NC(=S)/C=C2\N(C)c3ccccc3C2(C)C)c(=O)n(-c2ccccc2)n1C do in these assays?
m-calpain inh: inactive; thrombin 1536: inactive; FXIa inh: inactive; FXIIa inh: inactive; hK5 inh: 67

Results for Cc1ccc(S(=O)(=O)NC2(C(F)(F)F)NC(=O)N(C)C2=O)cc1 (stereo unspecified) ?
m-calpain inh: inactive; thrombin 1536: inactive; FXIa inh: inactive; FXIIa inh: inactive; hK5 inh: 67.4

Results for CC(=O)c1ccc(NC(=O)/C(Cl)=C/c2ccccc2)cc1 ?
m-calpain inh: inactive; thrombin 1536: inactive; FXIa inh: 57; FXIIa inh: inactive; hK5 inh: inactive

How did COCCNC(=S)NN=C1CCC(c2ccccc2)CC1 (stereo unspecified) do in these assays?
m-calpain inh: inactive; thrombin 1536: inactive; FXIa inh: inactive; FXIIa inh: inactive; hK5 inh: inactive

What do the screens show for `CCCc1nc(NC(C)=O)c(C#N)c(-c2ccco2)c1CC`?
m-calpain inh: inactive; thrombin 1536: 40; FXIa inh: inactive; FXIIa inh: inactive; hK5 inh: inactive

How did CCOCCCn1c(C)nc2c[n+](CC(=O)c3ccc4ccccc4c3)cc(Br)c21 do in these assays?
m-calpain inh: inactive; thrombin 1536: inactive; FXIa inh: inactive; FXIIa inh: inactive; hK5 inh: inactive

How did O=C(NCCc1csc(-c2cccnc2)n1)c1ccc(Br)o1 do in these assays?
m-calpain inh: 99; thrombin 1536: inactive; FXIa inh: inactive; FXIIa inh: inactive; hK5 inh: inactive

How did O=c1[nH]c2ccc(Cl)cc2c(-c2ccccc2)c1CN1CCOCC1 do in these assays?
m-calpain inh: inactive; thrombin 1536: inactive; FXIa inh: inactive; FXIIa inh: inactive; hK5 inh: inactive

What do the screens show for `CN(C)CCNC(=S)Nc1ccc(Br)cc1`?
m-calpain inh: inactive; thrombin 1536: inactive; FXIa inh: inactive; FXIIa inh: inactive; hK5 inh: inactive

How did O=C(NCc1ccc(C(F)(F)F)cc1)C12CN(Cc3ccccc3)CC1C(c1cccc([N+](=O)[O-])c1)=NO2 (stereo unspecified) do in these assays?
m-calpain inh: inactive; thrombin 1536: inactive; FXIa inh: inactive; FXIIa inh: inactive; hK5 inh: 42

Results for CCNC(=S)N1CCC(NC(=O)c2ccco2)CC1 ?
m-calpain inh: inactive; thrombin 1536: inactive; FXIa inh: inactive; FXIIa inh: inactive; hK5 inh: inactive

How did Cc1ccsc1C(=O)NCCC(c1ccccc1)c1ccccc1 do in these assays?
m-calpain inh: inactive; thrombin 1536: inactive; FXIa inh: inactive; FXIIa inh: 48; hK5 inh: inactive

Results for CN(C)/C=N/c1cnc(C(=O)c2ccc(Cl)cc2)n1C ?
m-calpain inh: inactive; thrombin 1536: inactive; FXIa inh: inactive; FXIIa inh: inactive; hK5 inh: inactive

What do the screens show for `Cc1nnc(Oc2ccccc2F)c2ccccc12`?
m-calpain inh: 61; thrombin 1536: inactive; FXIa inh: inactive; FXIIa inh: inactive; hK5 inh: inactive

Results for COc1ccc(/C=C(\C#N)C(=O)NCC(c2ccc(F)cc2)N2CCOCC2)cc1 (stereo unspecified) ?
m-calpain inh: inactive; thrombin 1536: inactive; FXIa inh: inactive; FXIIa inh: inactive; hK5 inh: inactive

What do the screens show for `Cc1ccc(Cl)cc1NC(=S)N/N=C/c1cccc2ccccc12`?
m-calpain inh: inactive; thrombin 1536: inactive; FXIa inh: inactive; FXIIa inh: inactive; hK5 inh: inactive

How did CCC(C(=O)OCC(=O)Nc1ccc(SC(F)F)cc1)c1ccccc1 (stereo unspecified) do in these assays?
m-calpain inh: 51; thrombin 1536: 51; FXIa inh: inactive; FXIIa inh: inactive; hK5 inh: inactive

Results for CN(C)C(=O)C(=O)c1c(-c2ccccc2)cc2ccccn12 ?
m-calpain inh: 54; thrombin 1536: inactive; FXIa inh: inactive; FXIIa inh: inactive; hK5 inh: inactive

Results for O=C(N/N=C/C(Cl)=C\c1ccccc1)c1cnccn1 ?
m-calpain inh: inactive; thrombin 1536: inactive; FXIa inh: inactive; FXIIa inh: inactive; hK5 inh: 56

What do the screens show for `CCOc1ccc(NC(=O)Nc2cc(OCC(F)(F)F)cc(OCC(F)(F)F)c2)cc1`?
m-calpain inh: inactive; thrombin 1536: inactive; FXIa inh: inactive; FXIIa inh: inactive; hK5 inh: inactive
